The values that follow come from ChEMBL document CHEMBL1275584, “Genetically engineered lipopeptide antibiotics related to A54145 and daptomycin with improved properties” (Antimicrob Agents Chemother, 2010).

≈ marks a conversion by molar mass, not a printed value.

What all share (type): functional
Assay [1] relates to Staphylococcus aureus. The assay can be described thus: Antibacterial activity against Staphylococcus aureus 42 in absence of 1% bovine pulmonary surfactant by CLSI method. The conditions noted are these: Staphylococcus aureus, 42, Pulmonary surfactant. The essentials:
(§1)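 Broth MIC in Mueller-Hinton broth with 50 mg/liter CaCl2, run with or without 1% bovine pulmonary surfactant, following CLSI methods. Colonies came from frozen stocks streaked on sheep-blood tryptic soy agar (37°C, ~24 h). Incubation was at 37°C with rotation at 200 rpm. The ratio is MIC with surfactant divided by MIC without.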

Assay [2] concerns Staphylococcus aureus. The assay can be described thus: Antibacterial activity against Staphylococcus aureus 42 in presence of 1% bovine pulmonary surfactant by CLSI method. Conditions: Staphylococcus aureus, 42, Pulmonary surfactant. The procedure, abridged: as §1
The subject of assay [3] is Staphylococcus aureus. The assay can be described thus: Ratio of MIC for Staphylococcus aureus 42 in presence of 1% bovine pulmonary surfactant to MIC for Staphylococcus aureus 42 in absence of 1% bovine pulmonary surfactant. The essentials: as §1

As for `CC[C@H](C)[C@@H]1NC(=O)[C@H](CCC(=O)O)NC(=O)[C@@H](C)NC(=O)CNC(=O)[C@H]([C@H](OC)C(=O)O)NC(=O)[C@@H](CCCCN)NC(=O)[C@H](CC(=O)O)NC(=O)[C@H](C)NC(=O)CN(C)C(=O)[C@@H](NC(=O)[C@@H](NC(=O)[C@@H](CCC(=O)O)NC(=O)[C@H](Cc2c[nH]c3ccccc23)NC(=O)CCCCCCCC(C)C)[C@H](O)C(N)=O)[C@H](C)OC1=O`, the results for the MIC against Staphylococcus aureus [1] and in the assay on Staphylococcus aureus [2] were 8 µg/mL (≈ 4.95 µM) and 16 µg/mL, respectively. Further, the Ratio in the assay with Staphylococcus aureus [3] is on record as 2.

As to `CC[C@H](C)[C@@H]1NC(=O)[C@H]([C@H](C)CC(=O)O)NC(=O)[C@@H](CO)NC(=O)CNC(=O)[C@H](CC(=O)O)NC(=O)[C@@H](C)NC(=O)[C@H](CC(=O)O)NC(=O)[C@H](CCCN)NC(=O)CNC(=O)[C@@H](NC(=O)[C@H](CC(=O)O)NC(=O)[C@@H](CC(N)=O)NC(=O)[C@H](Cc2c[nH]c3ccccc23)NC(=O)CCCCCCCC(C)C)[C@H](C)OC1=O`, the MIC in the assay with Staphylococcus aureus [1] stood at 2 µg/mL (≈ 1.28 µM); with Staphylococcus aureus [2], 8 µg/mL. The Ratio with Staphylococcus aureus [3] came out at 4.

Regarding `CC[C@H](C)[C@@H]1NC(=O)[C@H](CCC(=O)O)NC(=O)[C@@H](CO)NC(=O)CNC(=O)[C@H]([C@H](OC)C(=O)O)NC(=O)[C@@H](CCCCN)NC(=O)[C@H](CC(=O)O)NC(=O)[C@H](C)NC(=O)CN(C)C(=O)[C@@H](NC(=O)[C@@H](NC(=O)[C@@H](CCC(=O)O)NC(=O)[C@H](Cc2c[nH]c3ccccc23)NC(=O)CCCCCCCC(C)C)[C@H](O)C(N)=O)[C@H](C)OC1=O`, the minimal inhibitory concentration (MIC) against Staphylococcus aureus [1] is 64 µg/mL (≈ 39.2 µM); in the assay with Staphylococcus aureus [2], 128 µg/mL. Also, the Ratio in the assay on Staphylococcus aureus [3] turned out to be 2.

In the case of `CC(C)CCCCCCCC(=O)N[C@@H](Cc1c[nH]c2ccccc12)C(=O)N[C@H](CC(N)=O)C(=O)N[C@@H](CC(=O)O)C(=O)N[C@@H]1C(=O)NCC(=O)N[C@@H](CCCN)C(=O)N[C@@H](CC(=O)O)C(=O)N[C@H](C)C(=O)N[C@@H](CC(=O)O)C(=O)NCC(=O)N[C@H](CO)C(=O)N[C@@H]([C@H](C)CC(=O)O)C(=O)N[C@@H](CC(=O)c2ccccc2N)C(=O)O[C@H]1C`, the MIC was determined as 0.5 µg/mL (≈ 0.306 µM) in the assay on Staphylococcus aureus [1] and 64 µg/mL in the assay with Staphylococcus aureus [2]. In addition, the Ratio with Staphylococcus aureus [3] is listed as 128.

As to `CC[C@H](C)[C@@H]1NC(=O)[C@H](CCC(=O)O)NC(=O)[C@@H](CC(N)=O)NC(=O)CNC(=O)[C@H]([C@H](OC)C(=O)O)NC(=O)[C@@H](CC(N)=O)NC(=O)[C@H](CC(=O)O)NC(=O)[C@H](C)NC(=O)CN(C)C(=O)[C@@H](NC(=O)[C@@H](NC(=O)[C@@H](CCC(=O)O)NC(=O)[C@H](Cc2c[nH]c3ccccc23)NC(=O)CCCCCCCC(C)C)[C@H](O)C(N)=O)[C@H](C)OC1=O`, the MIC stood at 16 µg/mL (≈ 9.73 µM) against Staphylococcus aureus [1] and 16 µg/mL in the assay on Staphylococcus aureus [2]. The Ratio in the assay on Staphylococcus aureus [3] came out at 1.

As for `CC(C)CCCCCCCC(=O)N[C@@H](Cc1c[nH]c2ccccc12)C(=O)N[C@H](CC(N)=O)C(=O)N[C@@H](CC(=O)O)C(=O)N[C@@H]1C(=O)NCC(=O)N[C@@H](CCCN)C(=O)N[C@@H](CC(=O)O)C(=O)N[C@H](CCCCN)C(=O)N[C@@H](CC(=O)O)C(=O)NCC(=O)N[C@H](CC(N)=O)C(=O)N[C@@H]([C@H](C)CC(=O)O)C(=O)N[C@@H](CC(=O)c2ccccc2N)C(=O)O[C@H]1C`, the minimum inhibitory concentration (MIC) with Staphylococcus aureus [1] worked out at 1 µg/mL (≈ 0.582 µM); in the assay with Staphylococcus aureus [2], 32 µg/mL. The Ratio in the assay with Staphylococcus aureus [3] worked out at 32.

As to `CC(C)CCCCCCCC(=O)N[C@@H](Cc1c[nH]c2ccccc12)C(=O)N[C@H](CC(N)=O)C(=O)N[C@@H](CC(=O)O)C(=O)N[C@@H]1C(=O)NCC(=O)N[C@@H](CCCN)C(=O)N[C@@H](CC(=O)O)C(=O)N[C@H](C)C(=O)N[C@@H](CC(=O)O)C(=O)NCC(=O)N[C@H](C)C(=O)N[C@@H]([C@H](C)CC(=O)O)C(=O)N[C@@H](CC(=O)c2ccccc2N)C(=O)O[C@H]1C`, the minimal inhibitory concentration (MIC) in the assay on Staphylococcus aureus [1] is 1 µg/mL (≈ 0.618 µM); in the assay on Staphylococcus aureus [2], 16 µg/mL. Besides, the Ratio in the assay with Staphylococcus aureus [3] is given as 16.

In the case of `CC[C@H](C)[C@@H]1NC(=O)[C@H]([C@H](C)CC(=O)O)NC(=O)[C@@H](CC(N)=O)NC(=O)CNC(=O)[C@H]([C@H](OC)C(=O)O)NC(=O)[C@@H](CC(N)=O)NC(=O)[C@H](CC(=O)O)NC(=O)[C@H](C)NC(=O)CN(C)C(=O)[C@@H](NC(=O)[C@@H](NC(=O)[C@@H](CCC(=O)O)NC(=O)[C@H](Cc2c[nH]c3ccccc23)NC(=O)CCCCCCCC(C)C)[C@H](O)C(N)=O)[C@H](C)OC1=O`, the results for the MIC with Staphylococcus aureus [1] and in the assay with Staphylococcus aureus [2] were 8 µg/mL (≈ 4.82 µM) and 64 µg/mL, respectively. Further, the Ratio in the assay on Staphylococcus aureus [3] was 8.

For `CC(C)CCCCCCCC(=O)N[C@@H](Cc1c[nH]c2ccccc12)C(=O)N[C@H](CC(N)=O)C(=O)N[C@@H](CC(=O)O)C(=O)N[C@@H]1C(=O)NCC(=O)N[C@@H](CCCN)C(=O)N[C@@H](CC(=O)O)C(=O)N[C@H](C)C(=O)N[C@@H](CC(=O)O)C(=O)NCC(=O)N[C@H](CC(N)=O)C(=O)N[C@@H]([C@H](C)CC(=O)O)C(=O)N[C@@H](CC(=O)c2ccccc2N)C(=O)O[C@H]1C`, the MIC stood at 1 µg/mL (≈ 0.602 µM) with Staphylococcus aureus [1] and 16 µg/mL with Staphylococcus aureus [2]. Further, the Ratio with Staphylococcus aureus [3] was 16.

In the case of `CC[C@H](C)[C@@H]1NC(=O)[C@H]([C@H](C)CC(=O)O)NC(=O)[C@@H](CC(N)=O)NC(=O)CNC(=O)[C@H]([C@H](OC)C(=O)O)NC(=O)[C@@H](C)NC(=O)[C@H](CC(=O)O)NC(=O)[C@H](C)NC(=O)CN(C)C(=O)[C@@H](NC(=O)[C@@H](NC(=O)[C@@H](CCC(=O)O)NC(=O)[C@H](Cc2c[nH]c3ccccc23)NC(=O)CCCCCCCC(C)C)[C@H](O)C(N)=O)[C@H](C)OC1=O`, the minimal inhibitory concentration (MIC) against Staphylococcus aureus [1] is 1 µg/mL (≈ 0.619 µM); with Staphylococcus aureus [2], 32 µg/mL. In the assay with Staphylococcus aureus [3], the Ratio turned out to be 32.

`CC[C@H](C)[C@@H]1NC(=O)[C@H](CCC(=O)O)NC(=O)[C@@H](CC(N)=O)NC(=O)CNC(=O)[C@H]([C@H](OC)C(=O)O)NC(=O)[C@@H](CO)NC(=O)[C@H](CC(=O)O)NC(=O)[C@H](C)NC(=O)CN(C)C(=O)[C@@H](NC(=O)[C@@H](NC(=O)[C@@H](CCC(=O)O)NC(=O)[C@H](Cc2c[nH]c3ccccc23)NC(=O)CCCCCCCC(C)C)[C@H](O)C(N)=O)[C@H](C)OC1=O`: the MIC in the assay with Staphylococcus aureus [1] turned out to be 8 µg/mL (≈ 4.95 µM); in the assay with Staphylococcus aureus [2] it was 8 µg/mL. Besides, the Ratio in the assay with Staphylococcus aureus [3] worked out at 1.

In the case of `CC(C)CCCCCCCC(=O)N[C@@H](Cc1c[nH]c2ccccc12)C(=O)N[C@H](CC(N)=O)C(=O)N[C@@H](CC(=O)O)C(=O)N[C@@H]1C(=O)NCC(=O)N[C@@H](CCCN)C(=O)N[C@@H](CC(=O)O)C(=O)N[C@H](C)C(=O)N[C@@H](CC(=O)O)C(=O)NCC(=O)N[C@H](CO)C(=O)N[C@@H](CCC(=O)O)C(=O)N[C@@H](CC(=O)c2ccccc2N)C(=O)O[C@H]1C`, the results for the minimum inhibitory concentration (MIC) in the assay on Staphylococcus aureus [1] and with Staphylococcus aureus [2] were 8 µg/mL (≈ 4.94 µM) and 16 µg/mL, respectively. Also, the Ratio in the assay with Staphylococcus aureus [3] is on record as 2.

As for `CC[C@H](C)[C@@H]1NC(=O)[C@H]([C@H](C)CC(=O)O)NC(=O)[C@@H](CC(N)=O)NC(=O)CNC(=O)[C@H]([C@H](OC)C(=O)O)NC(=O)[C@@H](CCCCN)NC(=O)[C@H](CC(=O)O)NC(=O)[C@H](C)NC(=O)CN(C)C(=O)[C@@H](NC(=O)[C@H](CC(N)=O)NC(=O)[C@@H](CCC(=O)O)NC(=O)[C@H](Cc2c[nH]c3ccccc23)NC(=O)CCCCCCCC(C)C)[C@H](C)OC1=O`, the MIC is 2 µg/mL (≈ 1.21 µM) against Staphylococcus aureus [1] and 16 µg/mL with Staphylococcus aureus [2]. Further, the Ratio in the assay on Staphylococcus aureus [3] was found to be 8.

On to `CC(C)CCCCCCCC(=O)N[C@@H](Cc1c[nH]c2ccccc12)C(=O)N[C@H](CC(N)=O)C(=O)N[C@@H](CC(=O)O)C(=O)N[C@@H]1C(=O)NCC(=O)N[C@@H](CCCN)C(=O)N[C@@H](CC(=O)O)C(=O)N[C@H](C)C(=O)N[C@@H](CC(=O)O)C(=O)NCC(=O)N[C@H](CO)C(=O)N[C@@H]([C@H](C)CC(=O)O)C(=O)N[C@@H](Cc2c[nH]c3ccccc23)C(=O)O[C@H]1C`, for which the figures for the MIC with Staphylococcus aureus [1] and in the assay with Staphylococcus aureus [2] were 1 µg/mL (≈ 0.613 µM) and 32 µg/mL, respectively. Moreover, in the assay with Staphylococcus aureus [3], the Ratio is recorded as 32.

For the compound `CC[C@H](C)[C@@H]1NC(=O)[C@H]([C@H](C)CC(=O)O)NC(=O)[C@@H](CO)NC(=O)CNC(=O)[C@H]([C@H](OC)C(=O)O)NC(=O)[C@@H](CCCCN)NC(=O)[C@H](CC(=O)O)NC(=O)[C@H](C)NC(=O)CN(C)C(=O)[C@@H](NC(=O)[C@@H](NC(=O)[C@@H](CCC(=O)O)NC(=O)[C@H](Cc2c[nH]c3ccccc23)NC(=O)CCCCCCCC(C)C)[C@H](O)C(N)=O)[C@H](C)OC1=O`, the MIC worked out at 2 µg/mL (≈ 1.22 µM) against Staphylococcus aureus [1] and 16 µg/mL in the assay with Staphylococcus aureus [2]. In addition, in the assay with Staphylococcus aureus [3], the Ratio came out at 8.

Turning to `CC(C)CCCCCCCC(=O)N[C@@H](Cc1c[nH]c2ccccc12)C(=O)N[C@H](CC(N)=O)C(=O)N[C@@H](CC(=O)O)C(=O)N[C@@H]1C(=O)NCC(=O)N[C@@H](CCCN)C(=O)N[C@@H](CC(=O)O)C(=O)N[C@H](C)C(=O)N[C@@H](CC(=O)O)C(=O)NCC(=O)N[C@H](CO)C(=O)N[C@@H]([C@H](C)CC(=O)O)C(=O)N[C@@H](C(C)C)C(=O)O[C@H]1C`, the minimal inhibitory concentration (MIC) in the assay on Staphylococcus aureus [1] is 4 µg/mL (≈ 2.59 µM); in the assay on Staphylococcus aureus [2], 8 µg/mL. In the assay on Staphylococcus aureus [3], the Ratio is 2.

For the compound `CC[C@H](C)[C@@H]1NC(=O)[C@H](CCC(=O)O)NC(=O)[C@@H](CC(N)=O)NC(=O)CNC(=O)[C@H]([C@H](OC)C(=O)O)NC(=O)[C@@H](C)NC(=O)[C@H](CC(=O)O)NC(=O)[C@H](C)NC(=O)CN(C)C(=O)[C@@H](NC(=O)[C@@H](NC(=O)[C@@H](CCC(=O)O)NC(=O)[C@H](Cc2c[nH]c3ccccc23)NC(=O)CCCCCCCC(C)C)[C@H](O)C(N)=O)[C@H](C)OC1=O`, the figures for the minimal inhibitory concentration (MIC) against Staphylococcus aureus [1] and in the assay with Staphylococcus aureus [2] were 4 µg/mL (≈ 2.5 µM) and 8 µg/mL, respectively. For the same compound, the Ratio in the assay with Staphylococcus aureus [3] came to 2.
